Assay results as given in ChEMBL document CHEMBL4229515, “A novel synthesis of 2-arylbenzimidazoles in molecular sieves-MeOH system and their antitubercular activity” (Bioorg Med Chem, 2018).
In brackets after ≈: the same amount, converted by molar mass.

Key:
[1] = system: Mycobacterium tuberculosis; test: Antimycobacterial activity against Mycobacterium tuberculosis H37Rv by BACTEC 460 radiometric method; format: functional
Summary of the method: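 Radiometric BACTEC assay against the H37Rv strain, run per a previously reported method. Positive controls were rifampicin, streptomycin and isoniazid. The MIC was read in µM.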

[2] = Lipophilicity, log P of the compound; format: physicochemical; conditions: octanol/water
[3] = molecular target: DNA gyrase subunit A/DNA gyrase subunit B (Mycobacterium tuberculosis (strain ATCC 25618 / H37Rv), UniProt P9WG45+P9WG47); test: Inhibition of Mycobacterium tuberculosis DNA gyrase supercoiling activity using relaxed pBR322 as substrate after 30 mins by agarose gel electrophoresis; format: protein-complex assay
DNA gyrase subunit A/DNA gyrase subunit B, sequence (P9WG45 whole entry): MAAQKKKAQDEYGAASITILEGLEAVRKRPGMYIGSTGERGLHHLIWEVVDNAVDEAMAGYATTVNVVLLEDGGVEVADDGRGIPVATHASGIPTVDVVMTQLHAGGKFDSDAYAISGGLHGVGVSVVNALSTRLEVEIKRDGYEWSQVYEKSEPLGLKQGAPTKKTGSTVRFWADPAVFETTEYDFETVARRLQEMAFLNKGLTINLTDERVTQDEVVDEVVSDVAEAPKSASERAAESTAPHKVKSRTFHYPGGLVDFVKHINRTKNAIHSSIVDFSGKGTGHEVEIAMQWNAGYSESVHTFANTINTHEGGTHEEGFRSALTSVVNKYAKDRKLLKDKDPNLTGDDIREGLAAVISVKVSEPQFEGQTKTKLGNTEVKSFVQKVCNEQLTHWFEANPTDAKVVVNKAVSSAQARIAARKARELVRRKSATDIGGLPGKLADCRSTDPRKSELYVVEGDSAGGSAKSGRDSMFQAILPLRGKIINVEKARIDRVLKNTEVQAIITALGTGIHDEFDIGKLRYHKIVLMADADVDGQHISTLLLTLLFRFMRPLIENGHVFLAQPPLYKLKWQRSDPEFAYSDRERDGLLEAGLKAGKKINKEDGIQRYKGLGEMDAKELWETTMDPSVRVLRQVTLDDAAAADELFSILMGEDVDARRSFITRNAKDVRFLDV
DNA gyrase subunit A/DNA gyrase subunit B, sequence (P9WG47 whole entry): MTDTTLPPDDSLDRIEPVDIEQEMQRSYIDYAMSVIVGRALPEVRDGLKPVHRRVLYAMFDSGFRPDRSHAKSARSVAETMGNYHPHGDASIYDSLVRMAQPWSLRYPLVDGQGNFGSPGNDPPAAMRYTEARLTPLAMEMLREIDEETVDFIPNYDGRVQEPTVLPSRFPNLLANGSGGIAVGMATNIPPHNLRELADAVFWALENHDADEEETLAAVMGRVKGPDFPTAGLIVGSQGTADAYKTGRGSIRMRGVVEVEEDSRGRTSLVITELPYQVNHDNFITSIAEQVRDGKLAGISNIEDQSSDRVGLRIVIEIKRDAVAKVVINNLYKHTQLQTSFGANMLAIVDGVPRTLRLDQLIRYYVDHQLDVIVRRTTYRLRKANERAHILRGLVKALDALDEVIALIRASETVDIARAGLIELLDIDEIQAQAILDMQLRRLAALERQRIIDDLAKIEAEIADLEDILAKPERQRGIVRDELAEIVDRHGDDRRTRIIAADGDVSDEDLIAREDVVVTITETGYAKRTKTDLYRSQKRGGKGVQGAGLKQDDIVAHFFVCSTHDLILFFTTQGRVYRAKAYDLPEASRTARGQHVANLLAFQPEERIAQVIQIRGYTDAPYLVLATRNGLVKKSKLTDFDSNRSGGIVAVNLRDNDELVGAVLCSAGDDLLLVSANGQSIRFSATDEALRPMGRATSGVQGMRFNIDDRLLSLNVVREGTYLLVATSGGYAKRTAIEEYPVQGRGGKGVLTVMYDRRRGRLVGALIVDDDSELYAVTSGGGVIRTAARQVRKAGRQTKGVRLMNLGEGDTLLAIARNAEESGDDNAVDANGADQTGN

Row | Compound | MIC [1] | logP [2] | logP ([2]; read-out: logP) | IC50 [3]
1 | NNC(=O)c1ccncc1 [ISONIAZID] | 1 µM (≈ 0.137 µg/mL) | 0.64 | – | –
2 | Oc1ccc(-c2nc3ccccc3[nH]2)cc1 | 424 µM (≈ 89.1 µg/mL) | – | 2.47 | –
3 | CO[C@H]1/C=C/O[C@@]2(C)Oc3c(C)c(O)c4c(O)c(c(/C=N/N5CCN(C)CC5)c(O)c4c3C2=O)NC(=O)/C(C)=C\C=C\[C@H](C)[C@H](O)[C@@H](C)[C@@H](O)[C@@H](C)[C@H](OC(C)=O)[C@@H]1C [RIFAMPIN] | 3 µM (≈ 2.47 µg/mL) | 3.72 | – | –
4 | Fc1ccc(Cn2c(-c3ccc(F)cc3)nc3ccccc32)cc1 | 312 µM (≈ 99.9 µg/mL) | – | 5.51 | –
5 | [H]/N=C(/N)N[C@H]1[C@H](O)[C@@H](O)[C@H](O[C@@H]2O[C@@H](C)[C@](O)(C=O)[C@H]2O[C@@H]2O[C@@H](CO)[C@H](O)[C@@H](O)[C@@H]2NC)[C@@H](N/C(N)=N\[H])[C@@H]1O [STREPTOMYCIN] | 4 µM (≈ 2.33 µg/mL) | – | 8.01 | –
6 | c1ccc2c(c1)nc(-c1ccc3c(c1)OCO3)n2Cc1ccc2c(c1)OCO2 | 67 µM (≈ 24.9 µg/mL) | – | 2.64 | 85.7 µM
7 | COc1ccc2c(c1)nc(-c1ccc3c(c1)OCO3)n2Cc1ccc2c(c1)OCO2 | 24 µM (≈ 9.66 µg/mL) | – | 4.26 | 294 µM
8 | COc1ccc2c(c1)nc(-c1ccc(F)cc1)n2Cc1ccc(F)cc1 | 285 µM (≈ 99.9 µg/mL) | – | 5.02 | –
9 | COc1ccccc1-c1nc2ccccc2[nH]1 | 406 µM (≈ 91.1 µg/mL) | – | 2.74 | –
10 | COc1ccc2[nH]c(-c3ccc(F)cc3)nc2c1 | 103 µM (≈ 25 µg/mL) | – | 2.9 | 380 µM
